Type in all cases: functional
The species entered for experiment [1] is Homo sapiens. The experiment can be described thus: Compound was evaluated for the inhibitory activity against human platelet aggregation by COL/ADP cartridges at a concentration of 2 x 10 e-3 M. In outline: (§1)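 Human whole blood drawn by forearm venipuncture into 3.8% (0.129 M) buffered sodium citrate (1:9 anticoagulant:blood). Aliquots incubated with compound (in 0.1 N NaOH/water 1:10; final 1–5 mM) 37 °C, 30 min, then loaded into PFA-100 cartridge (collagen/epinephrine or collagen/ADP). Closure time read in seconds; % inhibition calculated against vehicle-treated control blood.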

For experiment [2], the species on record is Homo sapiens. The experiment can be described thus: Compound was evaluated for the inhibitory activity against human platelet aggregation by COL/ADP cartridges at a concentration of 1 x 10 e-3 M. The gist of the method: as §1
The species named for experiment [3] is Homo sapiens. The experiment can be described thus: Compound was evaluated for the inhibitory activity against human platelet aggregation by COL/ADP cartridges at a concentration of 5 x 10 e-3 M. The conditions noted are these: for inhibition at 5000 µM: Homo sapiens. In outline: as §1
For experiment [4], the species on record is Homo sapiens. The experiment can be described thus: Compound concentration that cause 50% inhibition of human platelet aggregation by COL/EPI cartridges. In outline: as §1
For experiment [5], the species on record is Homo sapiens. The experiment can be described thus: Compound was evaluated for the inhibitory activity against human platelet aggregation by COL/ADP cartridges at a concentration of 4 x 10 e-3 M. To be noted: for inhibition at 4000 µM: Homo sapiens. In outline:
as §1

For experiment [6], the species on record is Homo sapiens. The experiment can be described thus: Compound was evaluated for the inhibitory activity against human platelet aggregation by COL/ADP cartridges at a concentration of 3 x 10 e-3 M. The conditions noted are these: for inhibition at 3000 µM: Homo sapiens. In outline:
as §1

In the experiment filed under Homo sapiens [1], `Cc1ccc(C)c(OCCCC(C)C(=O)O)c1` (single isomer, unassigned; (+)) returned an inhibition at 2000 µM of 0%. This compound also yielded an inhibition at 1000 µM in the experiment listed under Homo sapiens [2] of 0%. Besides, the values for the Inhibition in the experiment listed under Homo sapiens [3], in the experiment filed under Homo sapiens [5] and in the experiment filed under Homo sapiens [6] were 5.36%, 0% and 0.97%, respectively. This compound had an IC50 in the experiment filed under Homo sapiens [4] (Homo sapiens) of 3090 µM.
With `CCC(CCCOc1cc(C)ccc1C)C(=O)O` (single isomer, unassigned; (+)), the Inhibition is 100% in the experiment filed under Homo sapiens [3], 0% in the experiment listed under Homo sapiens [5] and 0% in the experiment filed under Homo sapiens [6]. Further, in the experiment filed under Homo sapiens [4], the IC50 was found to be 4120 µM.
As to `Cc1ccc(C)c(OCCCC(C)C(=O)O)c1` (single isomer, unassigned; (-)), the Inhibition in the experiment listed under Homo sapiens [3] was 100%; in the experiment filed under Homo sapiens [6], 0%. This compound gave an IC50 in the experiment listed under Homo sapiens [4] of 2610 µM.
As to `Cc1ccc(C)c(OCCCC(C)C(=O)O)c1` (stereo in doubt; 5a), the Inhibition in the experiment listed under Homo sapiens [3] was 24.39%; in the experiment listed under Homo sapiens [5], 4.39%; in the experiment listed under Homo sapiens [6], 0.49%. For the same compound, the half-maximal inhibitory concentration (IC50) in the experiment filed under Homo sapiens [4] came out at 2470 µM.
Take `CCC(CCCOc1cc(C)ccc1C)C(=O)O` (stereo in doubt; 5b): the inhibition at 2000 µM in the experiment listed under Homo sapiens [1] amounted to 0%. Moreover, 1000 µM produced 0% inhibition in the experiment listed under Homo sapiens [2]. The results for the Inhibition in the experiment listed under Homo sapiens [3], in the experiment listed under Homo sapiens [5] and in the experiment listed under Homo sapiens [6] were 2.57%, 5.51% and 3.3%, respectively. Besides, in the experiment filed under Homo sapiens [4] (Homo sapiens), the IC50 amounted to 2420 µM.
As to `CC(=O)Oc1ccccc1C(=O)O` [ASPIRIN], 2000 µM produced 0% inhibition in the experiment filed under Homo sapiens [1]. In the experiment listed under Homo sapiens [2], this compound displayed an inhibition at 1000 µM of 0%. In the experiment listed under Homo sapiens [3], at 5000 µM the inhibition was 17.1%. The same compound had an IC50 in the experiment filed under Homo sapiens [4] (Homo sapiens) of 50 µM. In addition, the inhibition at 4000 µM in the experiment listed under Homo sapiens [5] is 6.76%. In addition, in the experiment filed under Homo sapiens [6], the inhibition at 3000 µM turned out to be 0%.
In the experiment filed under Homo sapiens [1], `Cc1ccc(C)c(OCCCC(C)(C)C(=O)O)c1` [GEMFIBROZIL] registered an inhibition at 2000 µM of 2.5%. Moreover, in the experiment filed under Homo sapiens [2], 1000 µM produced 0% inhibition. In the experiment listed under Homo sapiens [3], this compound registered an inhibition at 5000 µM of 100%. For the same compound, in the experiment listed under Homo sapiens [4] (Homo sapiens), inhibition was half-maximal at 2670 µM (IC50). In the experiment listed under Homo sapiens [5], this compound showed an inhibition at 4000 µM of 100%. In the experiment filed under Homo sapiens [6], this compound showed an inhibition at 3000 µM of 17%.

Broadly, the inhibition is the share of the control response that was lost under treatment. High values mean a strong effect, low ones a weak effect. A word on the Inhibition: it is the drop in the measured response relative to a control, in per cent. Low readings indicate a weak effect, high ones a strong effect. For orientation: IC50 means the midpoint of a concentration-inhibition curve.

The record behind these values is ChEMBL document CHEMBL1135232, “Synthesis and antiplatelet activity of gemfibrozil chiral analogues” (Bioorg Med Chem Lett, 2002).
